Converted amounts (≈) assume the structure as drawn.
Key:
Staphylococcus aureus [1] = test: Antibacterial activity against Staphylococcus aureus ATCC 29213 measured after 16 to 18 hrs; type: functional; details: time 16-18 hrs
How it was run: (§1)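 Broth microdilution MIC. Strains grown on MHA; a single colony was grown overnight in CA-MHB at 37 °C with shaking for 18–24 h. Cultures were diluted by OD600 to ~10⁶ cfu/mL and exposed to compound at […]. Plates were incubated at 37 °C for 16-18 h. MIC = lowest concentration with no visible growth. Levofloxacin was the reference. Three independent runs, each in duplicate.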

[2] = tested on: Mycobacterium tuberculosis; test: Antitubercular activity against Mycobacterium tuberculosis H37Rv ATCC 27294 measured after 7 days by broth microdilution method; type: functional; details: H37Rv ATCC 27294, 168 h, time 7 day
How it was run: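 H37Rv in Middlebrook 7H9 with 10% ADC, 0.2% glycerol, 0.05% Tween-80. Inoculum ~10⁶ cfu/mL set by OD600. Twofold serial dilutions, 0.0064–0.00005 g/100 mL. Incubated at 37 °C for 7 days, then Presto blue resazurin read-out. MIC = lowest concentration inhibiting visible growth. Triplicate runs, each in duplicate.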

Staphylococcus aureus [3] = test: Antibacterial activity against methicillin-resistant Staphylococcus aureus NR10129 measured after 16 to 18 hrs; type: functional; details: time 16-18 hrs; how it was run: as §1
Staphylococcus aureus [4] = test: Antibacterial activity against methicillin-resistant Staphylococcus aureus NR10193 measured after 16 to 18 hrs; type: functional; details: time 16-18 hrs; how it was run: as §1
Staphylococcus aureus [5] = test: Antibacterial activity against methicillin-resistant Staphylococcus aureus NR10192 measured after 16 to 18 hrs; type: functional; details: time 16-18 hrs; how it was run: as §1
Staphylococcus aureus [6] = test: Antibacterial activity against methicillin-resistant Staphylococcus aureus NR100 measured after 16 to 18 hrs; type: functional; details: time 16-18 hrs; how it was run: as §1
Staphylococcus aureus [7] = test: Antibacterial activity against vancomycin-resistant Staphylococcus aureus VRS1 measured after 16 to 18 hrs; type: functional; details: time 16-18 hrs; how it was run: as §1
Staphylococcus aureus [8] = test: Antibacterial activity against methicillin-resistant Staphylococcus aureus NR10194 measured after 16 to 18 hrs; type: functional; details: time 16-18 hrs; how it was run: as §1
Staphylococcus aureus [9] = test: Antibacterial activity against methicillin-resistant Staphylococcus aureus NR10186 measured after 16 to 18 hrs; type: functional; details: time 16-18 hrs; how it was run: as §1
Staphylococcus aureus [10] = test: Antibacterial activity against vancomycin-resistant Staphylococcus aureus VRS4 measured after 16 to 18 hrs; type: functional; details: time 16-18 hrs; how it was run: as §1
Staphylococcus aureus [11] = test: Antibacterial activity against methicillin-sensitive Staphylococcus aureus ATCC 29213 measured after 16 to 18 hrs; type: functional; details: time 16-18 hrs; how it was run: as §1
Staphylococcus aureus [12] = test: Antibacterial activity against methicillin-resistant Staphylococcus aureus NR10198 measured after 16 to 18 hrs; type: functional; details: time 16-18 hrs; how it was run: as §1
Staphylococcus aureus [13] = test: Antibacterial activity against vancomycin-resistant Staphylococcus aureus VRS12 measured after 16 to 18 hrs; type: functional; details: time 16-18 hrs; how it was run: as §1
Staphylococcus aureus [14] = test: Antibacterial activity against methicillin-resistant Staphylococcus aureus NR10191 measured after 16 to 18 hrs; type: functional; details: time 16-18 hrs; how it was run: as §1
Staphylococcus aureus [15] = test: Antibacterial activity against methicillin-resistant Staphylococcus aureus NR119 measured after 16 to 18 hrs; type: functional; details: time 16-18 hrs; how it was run: as §1
Klebsiella pneumoniae = test: Antibacterial activity against Klebsiella pneumoniae BAA-1705 measured after 16 to 18 hrs; type: functional; details: ATCC BAA-1705, time 16-18 hrs; how it was run: as §1
[16] = Cytotoxicity against African green monkey Vero cells assessed as reduction in cell viability measured after 72 hrs by MTT assay; type: cell-based; details: chlorocebus sabaeus
How it was run: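 Vero cells (ATCC CCL-81), ~10³ cells/well, held 24 h at 37 °C in 5% CO₂. Compound at 100–5 mg/L for 72 h. MTT was added for 4 h, formazan dissolved in DMSO, OD read at 540 nm. CC50 = concentration giving 50% viability reduction. Doxorubicin was the positive control. Triplicate.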

Pseudomonas aeruginosa = test: Antibacterial activity against Pseudomonas aeruginosa ATCC 27853 measured after 16 to 18 hrs; type: functional; details: time 16-18 hrs; how it was run: as §1
Mycobacteroides chelonae = test: Antimycobacterial activity against Mycobacterium chelonae ATCC 35752 by broth microdilution method; type: functional
How it was run: (§2)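 Broth microdilution MIC in Middlebrook 7H9 with 10% ADC-Tween-80 (BSA, dextrose, 0.2% glycerol, 0.05% Tween-80). Inoculum ~10⁶ cfu/mL set by OD600. Compounds were twofold serially diluted, 0.0064–0.00005 g/100 mL (DMSO stocks). Presto blue resazurin dye was used as read-out. MIC = lowest concentration inhibiting visible growth. Triplicate runs, each in duplicate.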

[17] = Selectivity index, ratio of CC50 for cytotoxicity against African green monkey Vero cells to MIC for antibacterial activity against Staphylococcus aureus ATCC 29213; type: toxicity, cell-based; details: read-out: Selectivity Index
How it was run: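 SI = Vero CC50 (MTT, 72 h) divided by MIC against S. aureus ATCC 29213 (CA-MHB broth microdilution, 16-18 h, 37 °C).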

[18] = tested on: Mycobacteroides abscessus; test: Antimycobacterial activity against Mycobacterium abscessus ATCC 19977 by broth microdilution method; type: functional; how it was run: as §2
Escherichia coli = test: Antibacterial activity against Escherichia coli ATCC 25922 measured after 16 to 18 hrs; type: functional; details: time 16-18 hrs; how it was run: as §1
[19] = tested on: Mycolicibacterium fortuitum; test: Antimycobacterial activity against Mycobacterium fortuitum ATCC 6841 by broth microdilution method; type: functional; how it was run: as §2
Acinetobacter baumannii = test: Antibacterial activity against Acinetobacter baumannii BAA1605 measured after 16 to 18 hrs; type: functional; details: time 16-18 hrs; how it was run: as §1

Row | SMILES | MIC (Staphylococcus aureus [1]) [µg/mL] | MIC [2] [µg/mL] | MIC (Klebsiella pneumoniae) [µg/mL] | MIC (Pseudomonas aeruginosa) [µg/mL] | MIC (Mycobacteroides chelonae) [µg/mL] | MIC [18] [µg/mL] | MIC (Escherichia coli) [µg/mL] | MIC [19] [µg/mL] | MIC (Acinetobacter baumannii) [µg/mL] | also measured
1 | N#Cc1ccc(/C=C/c2nc3ccccc3c(=O)n2-c2ccc(C(=O)O)c(O)c2)cc1 | 0.03 (≈ 0.0733 µM) | 64 (≈ 156 µM) |  |  |  |  |  |  |  | 
2 | CCCCCCCCCC(=O)N[C@@H](Cc1c[nH]c2ccccc12)C(=O)N[C@H](CC(N)=O)C(=O)N[C@@H](CC(=O)O)C(=O)N[C@@H]1C(=O)NCC(=O)N[C@@H](CCCN)C(=O)N[C@@H](CC(=O)O)C(=O)N[C@H](C)C(=O)N[C@@H](CC(=O)O)C(=O)NCC(=O)N[C@H](CO)C(=O)N[C@@H]([C@H](C)CC(=O)O)C(=O)N[C@@H](CC(=O)c2ccccc2N)C(=O)O[C@@H]1C |  |  |  |  |  |  |  |  |  | MIC (Staphylococcus aureus [3]): 0.5 µg/mL (≈ 0.309 µM); MIC (Staphylococcus aureus [4]): 1 µg/mL (≈ 0.617 µM); MIC (Staphylococcus aureus [5]): 1 µg/mL (≈ 0.617 µM); MIC (Staphylococcus aureus [6]): 1 µg/mL (≈ 0.617 µM); MIC (Staphylococcus aureus [7]): 1 µg/mL (≈ 0.617 µM); MIC (Staphylococcus aureus [8]): 0.5 µg/mL (≈ 0.309 µM); MIC (Staphylococcus aureus [9]): 0.5 µg/mL (≈ 0.309 µM); MIC (Staphylococcus aureus [10]): 0.5 µg/mL (≈ 0.309 µM); MIC (Staphylococcus aureus [11]): 1 µg/mL (≈ 0.617 µM); MIC (Staphylococcus aureus [12]): 0.5 µg/mL (≈ 0.309 µM); MIC (Staphylococcus aureus [13]): 0.5 µg/mL (≈ 0.309 µM); MIC (Staphylococcus aureus [14]): 1 µg/mL (≈ 0.617 µM); MIC (Staphylococcus aureus [15]): 1 µg/mL (≈ 0.617 µM)
3 | Fc1ccc2[nH]c(-c3ccc(Nc4nc(-c5ccccc5)nc5ccccc45)cc3)nc2c1 | 4 (≈ 9.27 µM) | > 64 | > 64 | > 64 | 32 (≈ 74.2 µM) | > 64 | > 64 | > 64 | > 64 | CC50 at 72 h [16]: 40 µg/mL (≈ 92.7 µM); selectivity ratio [17]: 10
4 | FC(F)(F)c1nc2ccc(Nc3nc(-c4cccs4)nc4ccccc34)cc2[nH]1 | 64 (≈ 156 µM) | 64 (≈ 156 µM) | > 64 | > 64 | > 64 | > 64 | > 64 | > 64 | > 64 | 
5 | O=C(Nc1ccc2nc(-c3ccc4ccccc4c3)[nH]c2c1)c1ccc(Nc2nc(-c3ccccc3)nc3ccccc23)cc1 | > 64 | 64 (≈ 110 µM) | > 64 | > 64 | > 64 | > 64 | > 64 | > 64 | > 64 | 
6 | O=C(Nc1ccc2nc(C(F)(F)F)[nH]c2c1)c1ccc(Nc2nc(-c3ccccc3)nc3ccccc23)cc1 | 32 (≈ 61 µM) | 64 (≈ 122 µM) | > 64 | > 64 | > 64 | > 64 | > 64 | > 64 | > 64 | 
7 | Clc1ccc(-c2nc(Nc3ccc(-c4nc5cc(Cl)ccc5[nH]4)cc3)c3ccccc3n2)cc1 | > 64 |  | > 64 | > 64 |  |  | > 64 |  | > 64 | 
8 | O=C(Nc1ccc2nc(-c3cnc4c(Cl)cccc4c3)[nH]c2c1)c1ccc(Nc2nc(-c3ccccc3)nc3ccccc23)cc1 | > 64 | 16 (≈ 25.9 µM) | > 64 | > 64 | > 64 | > 64 | > 64 | > 64 | > 64 | CC50 at 72 h [16]: > 100 µg/mL; selectivity ratio [17]: > 6.25
9 | O=C(Nc1ccc2nc(-c3ccc(Br)cc3F)[nH]c2c1)c1ccc(Nc2nc(-c3ccccc3)nc3ccccc23)cc1 | 64 (≈ 102 µM) | > 64 | > 64 | > 64 | > 64 | > 64 | > 64 | > 64 | > 64 | 
10 | COc1ccc(-c2nc(Nc3ccc(-c4nc5cc([N+](=O)[O-])ccc5[nH]4)cc3)c3ccccc3n2)cc1OC | > 64 | 8 (≈ 15.4 µM) | > 64 | > 64 | 8 (≈ 15.4 µM) | > 64 | > 64 | 4 (≈ 7.71 µM) | > 64 | CC50 at 72 h [16]: 100 µg/mL (≈ 193 µM); selectivity ratio [17]: 12.5
11 | Brc1ccc2[nH]c(-c3ccc(Nc4nc(-c5ccccc5)nc5ccccc45)cc3)nc2c1 | > 64 |  | > 64 | > 64 |  |  | > 64 |  | > 64 | 
